SMILES strings stand for the structures. The source made the active and inactive calls. No cut-off for these calls is given here.

Holding throughout (type): functional, organism-based
Experiment [1] concerns Human alphaherpesvirus 1. The experiment can be described thus: Antiviral activity against ACV-sensitive Herpes simplex virus 1 KOS infected in male Balb/c mouse assessed as reduction in ulcerated lesion at 50 mg/g applied topically as cream formulation 5 times a day at 3 hrs interval for 10 days measured on day 2 post infection. The conditions noted are these: strain KOS. The procedure, abridged:
(§1)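 Balb/c mice (5 weeks, 22–27 g; six per group, sexes tested separately) had the right mid-flank depilated under i.p. anaesthesia and needle-scarified 24 h later. They were inoculated with 70 μL HSV-1 KOS (10^5 PFU/mL). From 4 h post-infection, O/W emulsion with 0.7% w/w mangiferin or ACV cream (50 mg/g) was applied topically 5 times daily for 10 days. Lesions were scored daily.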

The test system of experiment [2] is Human alphaherpesvirus 1. The experiment can be described thus: Antiviral activity against ACV-resistant Herpes simplex virus 1 AR-29 infected in female Balb/c mouse assessed as reduction in zosteriform lesion at 50 mg/g applied topically as cream formulation 5 times a day at 3 hrs interval for 10 days measured on day 7 post infection. The procedure, abridged: (§2)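 Balb/c mice, 5 weeks old, six per group. Right mid-flank depilated under i.p. anaesthesia, needle-scarified 24 h later and inoculated with 70 μL HSV-1 AR-29 (10^5 PFU/mL). Topical 0.7% w/w O/W emulsion or ACV cream (50 mg/g) starts 4 h post-infection, 5 times daily for 10 days. Lesions are scored daily.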

Experiment [3] concerns Human alphaherpesvirus 1. The experiment can be described thus: Antiviral activity against ACV-resistant Herpes simplex virus 1 AR-29 infected in female Balb/c mouse assessed as reduction in skin lesion at 50 mg/g applied topically as cream formulation 5 times a day at 3 hrs interval for 10 days. The procedure, abridged:
as §2

Experiment [4] has as its system Human alphaherpesvirus 1. The experiment can be described thus: Antiviral activity against ACV-sensitive Herpes simplex virus 1 KOS infected in female Balb/c mouse assessed as reduction in ulcerated lesion at 50 mg/g applied topically as cream formulation 5 times a day at 3 hrs interval for 10 days measured on day 3 to day 5 post infection. The conditions noted are these: strain KOS. The procedure, abridged:
as §1

The test system of experiment [5] is Human alphaherpesvirus 1. Put plainly: Antiviral activity against ACV-sensitive Herpes simplex virus 1 KOS infected in male Balb/c mouse assessed as reduction in ulcerated lesion at 50 mg/g applied topically as cream formulation 5 times a day at 3 hrs interval for 10 days measured on day 7 post infection. The conditions noted are these: strain KOS. The procedure, abridged:
as §1

For experiment [6], the system named is Human alphaherpesvirus 1. Put plainly: Antiviral activity against ACV-resistant Herpes simplex virus 1 AR-29 infected in male Balb/c mouse assessed as reduction in zosteriform lesion at 50 mg/g applied topically as cream formulation 5 times a day at 3 hrs interval for 10 days measured on day 5 post infection. The procedure, abridged:
as §2

Experiment [7] has as its system Human alphaherpesvirus 1. Put plainly: Antiviral activity against ACV-resistant Herpes simplex virus 1 AR-29 infected in male Balb/c mouse assessed as reduction in ulcerated lesion at 50 mg/g applied topically as cream formulation 5 times a day at 3 hrs interval for 10 days measured on day 5 post infection. The procedure, abridged:
as §2

Turning to `Nc1nc2c(ncn2COCCO)c(=O)[nH]1`, the outcome with Human alphaherpesvirus 1 [1], with Human alphaherpesvirus 1 [3], in the experiment on Human alphaherpesvirus 1 [4], in the experiment with Human alphaherpesvirus 1 [6] and in the experiment on Human alphaherpesvirus 1 [7] was inactive. Further, the outcome with Human alphaherpesvirus 1 [2] and in the experiment on Human alphaherpesvirus 1 [5] was Active.
